Here are results for 21 molecules from ChEMBL document CHEMBL4371074, “Discovery of Selective Matriptase and Hepsin Serine Protease Inhibitors: Useful Chemical Tools for Cancer Cell Biology” (J Med Chem, 2019).

Activity calls are given as the source filed them. No cut-off for these calls is given here.

Assay [1] has as its target T1, Serine protease hepsin (Homo sapiens, UniProt P05981). As to the kind of experiment: Inhibition of recombinant human C-terminal His10-tagged hepsin catalytic domain preincubated for 30 mins followed by Boc-QAR-AMC substrate addition and measured for 1 hr by fluorescence assay. The note with it: read-out: Ki(app). A digest of the protocol:
(§1)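 HGFA was at 7.5 nM with Boc-QLR-AMC (Km 37 µM). Matriptase was at 0.2 nM and hepsin at 0.3 nM, both with Boc-QAR-AMC (Km 93 and 156 µM). Hepsin was pre-activated for 24 h at 37°C. Eleven inhibitor concentrations (0-20 µM, 2% DMSO) were given 30 min RT before substrate at Km. Fluorescence was read at ex 380/em 460 nm. IC50 came from a four-parameter fit, mean of three experiments.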

The target of assay [2] is T2, Suppressor of tumorigenicity 14 protein (Homo sapiens, UniProt Q9Y5Y6).
T2 sequence (Q9Y5Y6 whole entry): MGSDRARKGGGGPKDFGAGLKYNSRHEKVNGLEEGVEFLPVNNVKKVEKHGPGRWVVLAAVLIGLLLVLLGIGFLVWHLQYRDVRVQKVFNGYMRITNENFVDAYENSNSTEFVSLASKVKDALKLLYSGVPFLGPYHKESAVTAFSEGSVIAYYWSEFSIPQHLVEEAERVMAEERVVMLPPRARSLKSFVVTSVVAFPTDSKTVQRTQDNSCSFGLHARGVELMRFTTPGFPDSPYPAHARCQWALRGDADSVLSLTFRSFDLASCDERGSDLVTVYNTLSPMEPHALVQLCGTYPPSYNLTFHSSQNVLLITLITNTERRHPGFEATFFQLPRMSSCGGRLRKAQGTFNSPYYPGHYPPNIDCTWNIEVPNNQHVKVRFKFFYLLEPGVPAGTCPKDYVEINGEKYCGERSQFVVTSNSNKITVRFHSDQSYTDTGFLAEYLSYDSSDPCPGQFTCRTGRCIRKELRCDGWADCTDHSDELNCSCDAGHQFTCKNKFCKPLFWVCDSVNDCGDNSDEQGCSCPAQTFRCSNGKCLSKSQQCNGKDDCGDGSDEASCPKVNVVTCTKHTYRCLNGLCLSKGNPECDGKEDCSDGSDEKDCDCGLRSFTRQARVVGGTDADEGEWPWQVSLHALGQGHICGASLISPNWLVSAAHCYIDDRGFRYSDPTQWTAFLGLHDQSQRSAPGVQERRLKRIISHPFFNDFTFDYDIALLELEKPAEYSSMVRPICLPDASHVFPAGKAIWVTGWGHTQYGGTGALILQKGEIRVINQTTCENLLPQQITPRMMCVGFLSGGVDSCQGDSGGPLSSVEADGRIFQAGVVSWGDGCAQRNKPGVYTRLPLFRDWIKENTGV
As to the kind of experiment: Inhibition of recombinant human N-terminal His6-tagged matriptase catalytic domain expressed in Escherichia coli preincubated for 30 mins followed by Boc-QAR-AMC substrate addition and measured for 1 hr by fluorescence assay. The settings on record: read-out: Ki(app). A digest of the protocol: as §1

The target of assay [3] is T3, Hepatocyte growth factor activator serine protease (Homo sapiens, UniProt Q04756).
T3 sequence (Q04756 whole entry): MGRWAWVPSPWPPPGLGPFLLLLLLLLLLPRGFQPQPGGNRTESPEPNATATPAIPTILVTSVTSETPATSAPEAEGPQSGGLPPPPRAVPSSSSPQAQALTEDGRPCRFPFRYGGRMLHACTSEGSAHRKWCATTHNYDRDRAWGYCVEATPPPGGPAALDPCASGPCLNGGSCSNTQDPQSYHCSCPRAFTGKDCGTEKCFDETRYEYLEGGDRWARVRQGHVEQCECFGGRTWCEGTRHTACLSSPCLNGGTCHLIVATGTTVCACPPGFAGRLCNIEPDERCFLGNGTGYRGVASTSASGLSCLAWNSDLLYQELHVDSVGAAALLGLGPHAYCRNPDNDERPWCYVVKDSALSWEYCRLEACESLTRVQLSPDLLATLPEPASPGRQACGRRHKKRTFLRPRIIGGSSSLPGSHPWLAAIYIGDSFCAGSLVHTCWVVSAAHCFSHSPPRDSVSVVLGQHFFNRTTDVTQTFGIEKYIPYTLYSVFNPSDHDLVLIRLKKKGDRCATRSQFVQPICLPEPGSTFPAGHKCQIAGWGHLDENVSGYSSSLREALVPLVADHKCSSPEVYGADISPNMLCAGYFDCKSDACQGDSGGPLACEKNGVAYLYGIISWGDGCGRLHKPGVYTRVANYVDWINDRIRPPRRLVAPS
As to the kind of experiment: Inhibition of HGFA catalytic domain (unknown origin) preincubated for 30 mins followed by Boc-QLR-AMC substrate addition and measured for 1 hr by fluorescence assay. The note with it: read-out: Ki(app).

The species named for assay [4] is Homo sapiens. Briefly: Selectivity ratio of Ki(app) for recombinant human C-terminal His10-tagged hepsin catalytic domain to Ki(app) for recombinant human N-terminal His6-tagged matriptase catalytic domain expressed in Escherichia coli.
The species named for assay [5] is Homo sapiens. As to the kind of experiment: Selectivity ratio of Ki(app) for recombinant human N-terminal His6-tagged matriptase catalytic domain expressed in Escherichia coli to Ki(app) for recombinant human C-terminal His10-tagged hepsin catalytic domain.
Assay [6] addresses T1, Serine protease hepsin. Briefly: Inhibition of hepsin (unknown origin) expressed in MCF10A cells assessed as reduction in desmosomal cadherin desmoglein 2 loss at 1 uM after 45 mins by Hoechst 33258 staining based immunofluorescence microscopic method. The assay is classed as cell-based. A digest of the protocol: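 MCF10A-Indu20-hepsin cells were grown as 2D monolayers on coverslips, with or without doxycycline induction, and pretreated with inhibitor at 1 µM. They were fixed and permeabilized in ice-cold methanol for 5 min and blocked in 0.1% BSA/PBS for 30 min. Staining used anti-desmoglein 2 and anti-hepsin, then Alexa secondaries for 45 min RT, with Hoechst nuclei. Confocal images were scored; cells with pericellular desmoglein 2 on at least two sides counted positive.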

Assay [7] deals with T1, Serine protease hepsin. Briefly: Inhibition of hepsin (unknown origin) expressed in MCF10A cells preincubated for 30 mins followed by Boc-QRR-AMC substrate addition and measured for 1 hr by fluorescence assay.

Turning to `N=C(N)NCCC[C@H](NC(=O)[C@H](Cc1cnc[nH]1)NC(=O)OCC1c2ccccc2-c2ccccc21)C(=O)c1nc2ccccc2s1`, the Ki at Serine protease hepsin [1] is 226 nM; in assay [2], 11 nM; in assay [3], 6120 nM. In addition, the Ratio Ki(app) in the assay filed under Homo sapiens [4] was 21.
In the case of `CC[C@H](C)[C@H](NC(=O)OCC1c2ccccc2-c2ccccc21)C(=O)N[C@@H](CCCNC(=N)N)C(=O)c1nc2ccccc2s1`, the Ki on Serine protease hepsin [1] is 228 nM; in assay [2], 486 nM; in assay [3], 4300 nM. Also, in the assay listed under Homo sapiens [5], the Ratio Ki(app) is 2.1.
`CC(C)C[C@H](NC(=O)OCC1c2ccccc2-c2ccccc21)C(=O)N[C@@H](CCCNC(=N)N)C(=O)c1nc2ccccc2s1`: the figures for the Ki (at Serine protease hepsin [1]; in assay [2]; in assay [3]) were 67 nM, 253 nM and 468 nM, respectively. Also, in the assay filed under Homo sapiens [5], the Ratio Ki(app) was 3.8.
As for `N=C(N)NCCC[C@H](NC(=O)[C@H](CO)NC(=O)OCC1c2ccccc2-c2ccccc21)C(=O)c1nc2ccccc2s1`, the Ki is 555 nM at Serine protease hepsin [1], 4.9 nM in assay [2] and more than 10000 nM in assay [3]. Besides, the Ratio Ki(app) in the assay listed under Homo sapiens [4] was found to be 113.
In the same order, the values of `N=C(N)NCCC[C@H](NC(=O)[C@H](CCC(=O)O)NC(=O)OCC1c2ccccc2-c2ccccc21)C(=O)c1nc2ccccc2s1` are 372 nM, 7.2 nM, more than 10000 nM and 52.
In the same order, the values of `N=C(N)NCCC[C@H](NC(=O)OCC1c2ccccc2-c2ccccc21)C(=O)N[C@@H](CCCNC(=N)N)C(=O)c1nc2ccccc2s1` are 102 nM, 3.9 nM, 8630 nM and 26.
With `CC(=O)N[C@@H](CCCCN)C(=O)N[C@@H](CCC(N)=O)C(=O)N[C@@H](CC(C)C)C(=O)N[C@@H](CCCNC(=N)N)C(=O)c1nc2ccccc2s1`, in the assay filed under Homo sapiens [5], the Ratio Ki(app) was found to be 6.1.
As for `N=C(N)NCCC[C@H](NC(=O)[C@H](CCCCN)NC(=O)OCC1c2ccccc2-c2ccccc21)C(=O)c1nc2ccccc2s1`, the Ki on Serine protease hepsin [1] was 104 nM; in assay [2], 0.22 nM; in assay [3] it was more than 10000 nM. Moreover, the Ratio Ki(app) in the assay listed under Homo sapiens [4] amounted to 473.
As to `CSCC[C@H](NC(=O)OCC1c2ccccc2-c2ccccc21)C(=O)N[C@@H](CCCNC(=N)N)C(=O)c1nc2ccccc2s1`, the Ki on Serine protease hepsin [1] was found to be 227 nM; in assay [2], 5.4 nM.
Regarding `C[C@@H](O)[C@H](NC(=O)OCC1c2ccccc2-c2ccccc21)C(=O)N[C@@H](CCCNC(=N)N)C(=O)c1nc2ccccc2s1`, the Ki is 180 nM on Serine protease hepsin [1], 271 nM in assay [2] and more than 10000 nM in assay [3]. Also, the Ratio Ki(app) in the assay listed under Homo sapiens [5] stood at 1.5.
For the molecule `N=C(N)NCCC[C@H](NC(=O)[C@H](CCC(N)=O)NC(=O)OCC1c2ccccc2-c2ccccc21)C(=O)c1nc2ccccc2s1`, the Ki was 116 nM on Serine protease hepsin [1], 0.65 nM in assay [2] and 6830 nM in assay [3]. Also, in the assay filed under Homo sapiens [4], the Ratio Ki(app) came to 179.
As for `N=C(N)NCCC[C@H](NC(=O)CNC(=O)OCC1c2ccccc2-c2ccccc21)C(=O)c1nc2ccccc2s1`, the inhibition entry on Serine protease hepsin [6] is “inactive”. In addition, the Ki in assay [3] came out at 9370 nM. Further, the IC50 (commonly the concentration that inhibits the measured activity by half) against Serine protease hepsin [7] is more than 10000 nM. Also, the Ratio Ki(app) in the assay listed under Homo sapiens [4] was found to be 6390.
Consider `C[C@H](NC(=O)OCC1c2ccccc2-c2ccccc21)C(=O)N[C@@H](CCCNC(=N)N)C(=O)c1nc2ccccc2s1`, for which the Ki at Serine protease hepsin [1] is 240 nM; in assay [2], 0.36 nM; in assay [3], 7980 nM. The Ratio Ki(app) in the assay filed under Homo sapiens [4] was 667.
With `N=C(N)NCCC[C@H](NC(=O)[C@H](Cc1ccc(O)cc1)NC(=O)OCC1c2ccccc2-c2ccccc21)C(=O)c1nc2ccccc2s1`, the results for the Ki (at Serine protease hepsin [1]; in assay [2]; in assay [3]) were 256 nM, 25 nM and 2960 nM, respectively. Also, the Ratio Ki(app) in the assay listed under Homo sapiens [4] worked out at 10.
Regarding `N=C(N)NCCC[C@H](NC(=O)[C@H](Cc1c[nH]c2ccccc12)NC(=O)OCC1c2ccccc2-c2ccccc21)C(=O)c1nc2ccccc2s1`, the Ki was 302 nM on Serine protease hepsin [1], 294 nM in assay [2] and 3200 nM in assay [3]. The Ratio Ki(app) in the assay listed under Homo sapiens [4] and in the assay filed under Homo sapiens [5] was 1 in each case.
As to `N=C(N)NCCC[C@H](NC(=O)[C@H](CC(N)=O)NC(=O)OCC1c2ccccc2-c2ccccc21)C(=O)c1nc2ccccc2s1`, the inhibition entry on Serine protease hepsin [6] was “Active”. Moreover, the Ki in assay [3] is 4770 nM. The midpoint of inhibition against Serine protease hepsin [7], the IC50, lay at 92 nM. Moreover, the Ratio Ki(app) in the assay listed under Homo sapiens [5] amounted to 62.
As for `CC(=O)N[C@@H](CO)C(=O)N[C@@H](CCCCN)C(=O)N[C@@H](CC(C)C)C(=O)N[C@@H](CCCNC(=N)N)C(=O)c1nc2ccccc2s1`, the Ki in assay [2] was found to be 3.1 nM. In the assay listed under Homo sapiens [5], the Ratio Ki(app) came to 19.
Take `N=C(N)NCCC[C@H](NC(=O)[C@H](Cc1ccccc1)NC(=O)OCC1c2ccccc2-c2ccccc21)C(=O)c1nc2ccccc2s1`: the Ki at Serine protease hepsin [1] was 764 nM; in assay [2] it was 188 nM. The Ratio Ki(app) in the assay filed under Homo sapiens [4] was 4.
Regarding `N=C(N)NCCC[C@H](NC(=O)[C@@H]1CCCN1C(=O)OCC1c2ccccc2-c2ccccc21)C(=O)c1nc2ccccc2s1`, the Ki on Serine protease hepsin [1] is 391 nM; in assay [2], 0.5 nM; in assay [3], more than 10000 nM. Besides, the Ratio Ki(app) in the assay filed under Homo sapiens [4] came out at 782.
For the molecule `CC(C)[C@H](NC(=O)OCC1c2ccccc2-c2ccccc21)C(=O)N[C@@H](CCCNC(=N)N)C(=O)c1nc2ccccc2s1`, the Ki on Serine protease hepsin [1] is 125 nM; in assay [2], 18 nM; in assay [3] it was 4630 nM. In the assay listed under Homo sapiens [4], the Ratio Ki(app) stood at 6.9.
With `N=C(N)NCCC[C@H](NC(=O)[C@H](CC(=O)O)NC(=O)OCC1c2ccccc2-c2ccccc21)C(=O)c1nc2ccccc2s1`, the Ki on Serine protease hepsin [1] was 98 nM; in assay [2], 294 nM; in assay [3], more than 10000 nM. For the same molecule, the Ratio Ki(app) in the assay filed under Homo sapiens [5] amounted to 3.
